# In ChEMBL document CHEMBL2057133, “A 20S combined with a 22R configuration markedly increases both in vivo and in vitro biological activity of 1α,25-dihydroxy-22-methyl-2-methylene-19-norvitamin D3” (J Med Chem, 2012):
# The source made the active and inactive calls. The rule behind the calls is not given here.
# Tests used:
# [1] = system: Rattus norvegicus; test: Calcium mobilization in vitamin-D deficient weanling Sprague-Dawley rat bone assessed as increase in serum calcium level at 32 to 70200 pmol, ip administered every 24 hrs for 4 consecutive days measured 24 hrs post last dose relative to vehicle treated control; assay type: functional, organism-based
# Procedure, shortened: (§1)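 Male weanling Sprague-Dawley rats were fed Diet 11 (0.47% Ca) + AEK oil for 1 week, then 0.02% Ca + AEK oil for 3 weeks, then 0.47% Ca for 1 week, then 0.02% Ca for 2 weeks. Dosing began in the last week on 0.02% Ca: four daily intraperitoneal doses. Serum calcium was measured in neck blood 24 h after the last dose and expressed as the difference from vehicle controls. Mean ± SEM of 6 values.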
# [2] = system: Rattus norvegicus; test: (§2) Calcium mobilization in vitamin-D deficient weanling Sprague-Dawley rat intestine assessed as increase in serosal/mucosal calcium level at 32 to 7020 pmol, ip administered every 24 hrs for 4 consecutive days measured 24 hrs post last dose by everted gut sac method relative to vehicle treated control; assay type: functional, organism-based
# [3] = system: HL-60; test: Ratio of 1alpha,25-(OH)2D3 ED50 to compound ED50 for induction of human HL60 cell differentiation; assay type: functional
# Procedure, shortened: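 HL-60 promyelocyte differentiation to monocytes was scored as the percentage of cells reducing nitro blue tetrazolium. ED50 is the concentration giving 50% maturation, from dose-response curves; the experiment was done twice in duplicate. The ratio is the average of 1α,25-(OH)2D3 ED50 over analogue ED50.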
# [4] = target: T1, Vitamin D3 receptor (Rattus norvegicus, UniProt P13053); test: Displacement of [3H]-1alpha,25(OH)2D3 from recombinant rat VDR after overnight incubation by scintillation counting
# T1 sequence (P13053 whole entry): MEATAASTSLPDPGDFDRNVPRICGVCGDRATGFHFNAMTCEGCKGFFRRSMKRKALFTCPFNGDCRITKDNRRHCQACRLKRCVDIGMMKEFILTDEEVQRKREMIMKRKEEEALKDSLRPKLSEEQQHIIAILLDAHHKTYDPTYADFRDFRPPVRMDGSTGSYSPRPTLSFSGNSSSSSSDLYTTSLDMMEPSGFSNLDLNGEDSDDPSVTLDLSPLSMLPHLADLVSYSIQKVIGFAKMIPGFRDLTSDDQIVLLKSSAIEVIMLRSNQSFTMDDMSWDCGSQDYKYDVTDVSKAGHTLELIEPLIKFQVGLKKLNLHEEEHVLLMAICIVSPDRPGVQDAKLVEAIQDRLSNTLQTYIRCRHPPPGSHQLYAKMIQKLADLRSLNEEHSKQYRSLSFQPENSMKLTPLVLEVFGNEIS
# Procedure, shortened: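 Competition assay using full-length recombinant rat VDR with radiolabeled 1α,25-(OH)2D3 at 1 nM. Ki was derived from dose-response curves using a Kd of 0.2 nM. Run in duplicate on two separate occasions.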
# [5] = target: T2, Vitamin D3 receptor (Rattus norvegicus) (UniProt P13053); test: Activation of VDR-mediated 24-hydroxylase transcription in rat osteosarcoma cells after 16 hrs by luciferase reporter gene assay
# T2 sequence (whole entry): T1 sequence (P13053 whole entry)
# [6] = system: Rattus norvegicus; test: as §2, with “35100” for “7020”; assay type: functional, organism-based
# [7] = system: HL-60; test: Induction of human HL60 cell differentiation after 4 days by NBT reduction assay; assay type: functional; conditions: HL-60, 96 h, read-out: ED50 (the source's name)
# [8] = system: Rattus norvegicus; test: Calcium mobilization in vitamin-D deficient weanling Sprague-Dawley rat bone assessed as increase in serum calcium level at 32 to 35100 pmol, ip administered every 24 hrs for 4 consecutive days measured 24 hrs post last dose relative to vehicle treated control; assay type: functional, organism-based; procedure, shortened: as §1
# [9] = system: Rattus norvegicus; test: Calcium mobilization in vitamin-D deficient weanling Sprague-Dawley rat bone assessed as increase in serum calcium level at 32 to 2340 pmol, ip administered every 24 hrs for 4 consecutive days measured 24 hrs post last dose relative to vehicle treated control; assay type: functional, organism-based; procedure, shortened: as §1
# [10] = system: Rattus norvegicus; test: Calcium mobilization in vitamin-D deficient weanling Sprague-Dawley rat intestine assessed as increase in serosal/mucosal calcium level at 32 to 2340 pmol, ip administered every 24 hrs for 4 consecutive days measured 24 hrs post last dose by everted gut sac method relative to vehicle treated control; assay type: functional, organism-based
SMILES,Activity [1],Activity [2],Ratio ED50 [3],Ki [4] [nM],ED50 [5] [nM],Activity [6],EC50 [7] [nM],Activity [8],Activity [9],Activity [10]
C=C1/C(=C\C=C2/CCC[C@]3(C)[C@@H]([C@H](C)CCCC(C)(C)O)CC[C@@H]23)C[C@@H](O)C[C@@H]1O,Active,Active,–,–,–,–,–,–,–,–
C=C1[C@H](O)CC(=C/C=C2\CCC[C@]3(C)[C@@H]([C@@H](C)[C@@H](C)CCC(C)(C)O)CC[C@@H]23)C[C@H]1O,–,–,0.1,10,4,Active,20,Active,–,–
C=C1[C@H](O)CC(=C/C=C2\CCC[C@]3(C)[C@@H]([C@H](C)[C@H](C)CCC(C)(C)O)CC[C@@H]23)C[C@H]1O,–,–,0.2,0.2,5,Active,10,Active,–,–
C=C1[C@H](O)CC(=C/C=C2\CCC[C@]3(C)[C@@H]([C@@H](C)C(C)(C)CCC(C)(C)O)CC[C@@H]23)C[C@H]1O,–,–,2,0.06,0.6,inactive,1,inactive,–,–
C=C1[C@H](O)CC(=C/C=C2\CCC[C@]3(C)[C@@H]([C@@H](C)CCCC(C)(C)O)CC[C@@H]23)C[C@H]1O [DP001],–,–,25,–,0.007,–,0.08,–,–,–
C=C1[C@H](O)CC(=C/C=C2\CCC[C@]3(C)[C@@H]([C@@H](C)[C@H](C)CCC(C)(C)O)CC[C@@H]23)C[C@H]1O,–,–,100,0.04,0.007,–,0.02,–,Active,Active
C=C1[C@H](O)CC(=C/C=C2\CCC[C@]3(C)[C@@H]([C@H](C)C(C)(C)CCC(C)(C)O)CC[C@@H]23)C[C@H]1O,–,–,2.2,0.02,0.03,inactive,0.9,inactive,–,–
C=C1[C@H](O)CC(=C/C=C2\CCC[C@]3(C)[C@@H]([C@H](C)[C@@H](C)CCC(C)(C)O)CC[C@@H]23)C[C@H]1O,–,–,2.2,0.1,0.2,inactive,0.9,inactive,–,–
